This is an account of results in ChEMBL document CHEMBL1165928, “Synthesis and structure-activity relationships of 2-acylamino-4,6-diphenylpyridine derivatives as novel antagonists of GPR54” (Bioorg Med Chem, 2010).

Test [1] addresses T1, KiSS-1 receptor (Homo sapiens, UniProt Q969F8). Briefly: Displacement of [125I]metastin(40-54) from human GPR54 receptor expressed in CHO cells after 60 mins by scintillation counting. It counts as cell-based. An outline of the steps: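 Membranes came from CHO h175-KB34 cells stably expressing human GPR54, harvested at ≤50% confluency, homogenized with protease inhibitors, pelleted and stored at −80 °C. Binding used 135 pM 125I-metastin(40-54) in pH 7.4 Tris/Mg acetate/EGTA buffer with 1 mg/ml BSA, 60 min at 25 °C. Samples were filtered on 0.3% PEI-treated GF/C plates, washed three times, and filter radioactivity was counted.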

For test [2], the target named is T1, KiSS-1 receptor. Briefly: Antagonist activity at human GPR54 receptor expressed in CHO cells assessed as inhibition of metastin(40-54)-induced intracellular calcium mobilization by FLIPR assay. The class given is functional, cell-based. An outline of the steps:
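Human GPR54 cell lines h175-KB33 and h175-16 were plated at 30,000 cells/well and cultured overnight. They were loaded 60 min at 37 °C with Fluo-3AM, 1.25 mM probenecid and 0.04% Pluronic F-127 in pH 7.4 Hepes salt buffer with 0.1% BSA, then washed. Ca2+ was read by FLIPR. Agonist was metastin(40-54) at 30 nM (h175-KB33) or 100 pM (h175-16).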
In general terms: Calcium assays in cells follow changes in intracellular calcium, usually with a dye or a luminescent sensor.

Test [3] has as its target T1, KiSS-1 receptor. As to conditions: CHO, 10 uM.

Each structure is given as a SMILES string. pIC50: −log10 of the molar value. Bounds are passed on as bounds.

T1 sequence (Q969F8 whole entry): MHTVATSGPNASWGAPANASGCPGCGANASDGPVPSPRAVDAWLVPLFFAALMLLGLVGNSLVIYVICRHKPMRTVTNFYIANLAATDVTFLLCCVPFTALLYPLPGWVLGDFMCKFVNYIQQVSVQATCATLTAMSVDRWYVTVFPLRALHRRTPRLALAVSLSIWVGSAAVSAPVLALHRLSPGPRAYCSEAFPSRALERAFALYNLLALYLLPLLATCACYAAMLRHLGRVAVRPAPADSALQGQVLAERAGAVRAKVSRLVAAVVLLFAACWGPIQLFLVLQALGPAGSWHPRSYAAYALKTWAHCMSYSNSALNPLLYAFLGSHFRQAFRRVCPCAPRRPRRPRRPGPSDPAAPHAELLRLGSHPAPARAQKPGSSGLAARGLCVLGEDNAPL

What is called pIC50 is the negative decadic logarithm of the IC50, by convention in mol/L. In the case of `Cc1ccc(-c2cc(-c3cccc(NC(=O)CCN)c3)c(C#N)c(NC(=O)c3cccs3)n2)c(O)c1`, the negative logarithm of the IC50 (pIC50) was 7.92 on KiSS-1 receptor [1] and 6.04 on KiSS-1 receptor [2].
As to `CC(C)(CN)NC(=O)c1cccc(-c2cc(-c3ccccc3O)nc(NC(=O)c3ccco3)c2C#N)c1`, on KiSS-1 receptor [1], the negative logarithm of the IC50 (pIC50) is 7.82.
Still for that read-out and setting: in the case of `N#Cc1c(-c2cccc(C(=O)O)c2)cc(-c2ccccc2O)nc1NC(=O)c1cccs1` it was 5.00.
Regarding `N#Cc1c(-c2cccc(NC(=O)CCN)c2)cc(-c2ccc(F)cc2O)nc1NC(=O)c1cccs1`, the pIC50 is 8.13 on KiSS-1 receptor [1] and 5.44 at KiSS-1 receptor [2].
`N#Cc1c(-c2cccc(C(=O)NCCN)c2)cc(-c2ccccc2O)nc1NC(=O)c1cccs1`: the pIC50 at KiSS-1 receptor [1] is 7.35; on KiSS-1 receptor [2], 5.29.
Regarding `COc1ccc(C(=O)Nc2nc(-c3ccccc3O)cc(-c3cccc(C(=O)NCCN)c3)c2C#N)cc1`, the negative-log IC50 (pIC50) on KiSS-1 receptor [1] was 7.51.
Consider `COc1ccc(-c2cc(-c3cccc(NC(=O)CCN)c3)c(C#N)c(NC(=O)c3ccccc3)n2)c(O)c1`, for which the negative-log IC50 (pIC50) on KiSS-1 receptor [1] is 6.92.
`N#Cc1c(-c2cccc(NC(=O)CCN)c2)cc(-c2ccc(Br)cc2O)nc1NC(=O)c1cccs1`: the negative logarithm of the IC50 (pIC50) was 7.72 at KiSS-1 receptor [1] and 5.20 at KiSS-1 receptor [2].
With `COc1ccccc1-c1cc(-c2cccc(N)c2)c(C#N)c(NC(=O)c2cccs2)n1`, on KiSS-1 receptor [1], the pIC50 was less than 4.52.
The inhibition is how much of the control response was suppressed. Low readings indicate little suppression, high ones strong suppression. As to `N#Cc1c(-c2cccc(CO)c2)cc(-c2ccccc2O)nc1NC(=O)c1cccs1`, at KiSS-1 receptor [1], the pIC50 is 5.82. This compound also returned an inhibition against KiSS-1 receptor [3] of 58%.
The compound `COc1ccc(O)c(-c2cc(-c3cccc(NC(=O)CCN)c3)c(C#N)c(NC(=O)c3cccs3)n2)c1` had a negative-log IC50 (pIC50) at KiSS-1 receptor [1] of 6.32.
Still for that read-out and setting: the figure for `Cc1c(-c2ccccc2O)nc(NC(=O)c2ccco2)c(C#N)c1-c1cccc(NC(=O)CCN)c1` is 5.92; for `N#Cc1c(-c2cccc(CN)c2)cc(-c2ccccc2O)nc1NC(=O)c1cccs1` it is 6.24.
`N#Cc1c(-c2cccc(NC(=O)CCN)c2)cc(-c2ccc(F)cc2O)nc1NC(=O)c1ccco1`: the figures for the pIC50 on KiSS-1 receptor [1] and at KiSS-1 receptor [2] were 8.43 and 6.34, respectively.
Consider `N#Cc1c(-c2cccc(C(=O)NCCN)c2)cc(-c2ccccc2O)nc1NC(=O)c1ccco1`, for which, on KiSS-1 receptor [1], the pIC50 is 7.85.
In the case of `N#Cc1c(-c2cccc(C(=O)NCCN)c2)cc(-c2ccc(F)cc2O)nc1NC(=O)c1ccco1`, the figures for the negative logarithm of the IC50 (pIC50) on KiSS-1 receptor [1] and on KiSS-1 receptor [2] were 8.10 and 6.18, respectively.
For the compound `COc1ccccc1C(=O)Nc1nc(-c2ccccc2O)cc(-c2cccc(C(=O)NCCN)c2)c1C#N`, on KiSS-1 receptor [1], the pIC50 was 7.35.
On the same count and under the same terms, in the case of `N#Cc1c(-c2ccccc2C(=O)NCCN)cc(-c2ccccc2O)nc1NC(=O)c1cccs1` it was 4.48.
Turning to `N#Cc1c(-c2cccc(NC(=O)CCN)c2)cc(-c2ccccc2O)nc1NC(=O)c1cccs1`, the negative-log IC50 (pIC50) is 7.68 on KiSS-1 receptor [1] and 5.96 on KiSS-1 receptor [2].
Turning to `COc1ccc(C(=O)Nc2nc(-c3ccccc3O)cc(-c3cccc(C(=O)NC(C)(C)CN)c3)c2C#N)cc1`, the pIC50 at KiSS-1 receptor [1] was 7.49.
Take `N#Cc1c(-c2ccc(C(=O)NCCN)cc2)cc(-c2ccccc2O)nc1NC(=O)c1cccs1`: the negative-log IC50 (pIC50) on KiSS-1 receptor [1] was 6.92.
For `N#Cc1c(-c2cccc(NC(=O)CCN)c2)cc(-c2ccccc2O)nc1NC(=O)c1ccccc1`, the negative-log IC50 (pIC50) was 7.29 at KiSS-1 receptor [1] and 4.62 at KiSS-1 receptor [2].
The matching figures for `N#Cc1c(-c2cccc(NC(=O)CN)c2)cc(-c2ccccc2O)nc1NC(=O)c1cccs1`: 7.29 and 5.55.
With `CC(C)(CN)CNC(=O)c1cccc(-c2cc(-c3ccc(F)cc3O)nc(NC(=O)c3ccco3)c2C#N)c1`, the pIC50 at KiSS-1 receptor [1] is 7.96; on KiSS-1 receptor [2] it was 5.60.
For `N#Cc1c(-c2cccc(NC(=O)CCCN)c2)cc(-c2ccccc2O)nc1NC(=O)c1cccs1`, in that order: 7.47 and 5.85.
`N#Cc1c(-c2cccc(NC(=O)CCN)c2)cc(-c2ccccc2N)nc1NC(=O)c1ccccc1` gave a pIC50 at KiSS-1 receptor [1] of 6.05.
At KiSS-1 receptor [1], `N#Cc1c(-c2cccc(NC(=O)CCN)c2)cc(-c2cc(Cl)ccc2O)nc1NC(=O)c1cccs1` showed a pIC50 of 6.31.
On the same count and under the same terms, in the case of `COc1ccccc1C(=O)Nc1nc(-c2ccccc2O)cc(-c2cccc(C(=O)NC(C)(C)CN)c2)c1C#N` it was 7.49.
Regarding `N#Cc1c(-c2cccc(NC(=O)CCN)c2)cc(-c2ccc(Cl)cc2O)nc1NC(=O)c1cccs1`, the figures for the pIC50 at KiSS-1 receptor [1] and on KiSS-1 receptor [2] were 8.01 and 5.39, respectively.
Turning to `N#Cc1c(-c2cccc(N)c2)cc(-c2ccccc2O)nc1NC(=O)c1cccs1`, the pIC50 at KiSS-1 receptor [1] is 5.68.
